Experimental data gathered from unrelated publications.
Target: Homeodomain-interacting protein kinase 2 (HIPK2, Homo sapiens, UniProt Q9H2X6)
Observed: enzyme activity
Action: inhibitor

| SMILES | method | concentration | remaining activity [%] |
| --- | --- | --- | --- |
| COc1cc(Nc2cnc(C#N)c(O[C@H](C)CN(C)C)n2)ncc1-c1cnn(C)c1 | radiometric | 1 µM | 89 |
| O=C(Nc1cnn(-c2csc(C(=O)NC3COC3)c2)c1)Nc1ccccc1Cl | – | 5 µM | 102 |
| FC(F)c1nc2ccccc2n1-c1nc(N2CCOCC2)nc(N2CCOCC2)n1 | – | 10 µM | 63 |
| Cc1sc(C(=O)NC2COC2)cc1-n1cc(NC(=O)Nc2c(F)cccc2Cl)cn1 | – | 10 µM | 103 |
| Cc1cnc(NC2CCOCC2)nc1-n1cnc(C(=O)NC(CN)c2cc(F)cc(Cl)c2)c1 (stereo not shown) | radiometric | 1 µM | 92 |
| CCN(CC)c1ccc(C2=NNC(=O)CC2C)cc1[N+](=O)[O-] (stereo not shown) | – | 10 µM | 106 |
| CC(C)(C)c1nc2c(s1)c1nc(N)ncc1c1ccc(NS(=O)(=O)c3c(F)cccc3F)c(F)c12 | radiometric | 1 µM | 80 |
| O=C(O)c1ccc2c(c1)nc(NCCc1ccccc1)c1ccncc12 | radiometric | 1 µM | 4 |
| CC(C)(O)[C@H]1CC[C@H](Nc2ccc3ncc(-c4cccc(C(F)(F)F)c4)n3n2)CC1 | – | 1 µM | 70.3 |
| O=C(O)c1ccc2c(c1)nc(NCCc1cccc(F)c1)c1ncncc12 | radiometric | 1 µM | 6 |
| Cn1c(=O)n(-c2ccc(C(C)(C)C#N)cc2)c2c3cc(-c4cnc5ccccc5c4)ccc3ncc21 | – | 10 µM | 101 |
| O=C(O)c1ccc2c(c1)nc(Nc1ccccc1)c1ncncc12 | radiometric | 1 µM | 2 |
| Nc1nc(NC2CCCCC2)sc1C(=O)c1ccccc1 | – | 10 µM | 64 |
